# Assay outcomes (PubChem)
# PostGolgi ctrl: inhibits growth of the yeast control strain; efflux-deficient yeast background strain, growth absorbance A615, 16 h; inhibition, % at 10 µM; 98,000 tested, 5% active; AID 738
# Her2 expr inh: inhibitors of human Her2 kinase expression; P04626; SKBR-3 HER2 protein level, AlphaScreen, 18-24 h; hits give low values; HER2 level % of control, % at 10 µM; 65,000 tested, 0.69% active;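 active = HER2 level under 5% of the carrier-only control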;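 also: 100% = DMSO carrier and 0% = 500 nM PU-H71 HSP90 inhibitor; lower value means stronger loss of Her2 protein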
# Ecoli tolC: E. coli tolC mutant growth inhibition. E. coli BW25113 tolC mutant growth, OD615. growth inhibition, % at 10 µM (by protocol). 65,000 tested, 2.2% active;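 active = growth inhibition at or above a cutoff equal to the mean over every tested compound plus 3 SD, cut at about 60% in these data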;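 also: growth measured after 20 h incubation at 37 °C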
#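 Test system – E. coli BW25113 ΔtolC::kan, tolC deletion mutant strain · Detection – OD at 615 nm · Buffer or medium – LB with kanamycin 50 µg/mL · Times – 20 h compound exposure of bacteria at 37 °C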
# Ecoli WT expand: growth inhibitors of E. coli BW25113 wild type; 98,000 tested, 0.15% active; growth inhibition, % at 100 µM; OD600 absorbance;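 active = growth inhibition above about 50% at one test dose, limit read from the data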;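 also: growth measured after 20 h incubation at 37 °C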
# PostGolgi yeast: growth inhibition of a yeast mutant, post-Golgi transport screen; post-Golgi transport phenotypic cell assay; inhibition, % at 10 µM; 98,000 tested, 0.9% active;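 also: yeast cells grown in 1536-well plates; yeast grown about 18 h at 30C before absorbance read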
# * = called active by the depositor; / = not tested or not shown. The list is not random: actives were taken first. Their share in the collection is about 6.6%. Rule as the data show it, unless noted: active = inhibition above about 30%; inactive = the rest.
SMILES,PostGolgi ctrl,Her2 expr inh,Ecoli tolC,Ecoli WT expand,PostGolgi yeast
Cc1ccccc1Cc1c(C)nc2c(C(=O)NCc3ccco3)cnn2c1C,42*,101,31,-4,-14
O=S(=O)(Nc1ncnc2sc3c(c12)CCC3)c1ccc2ccccc2c1,18,/,/,2,5
COc1ccc(C2C(C(=O)N3CCCC3)CC(=O)N2c2ccc(OC)cc2)cc1 (configuration not stated),38*,182,-5,2,0
CN(Cc1ccccc1)c1nc2c(c(=O)n(C)c(=O)n2C)n1CCCc1ccccc1,43*,72,100*,-16,0
O=c1c2c(-c3cccs3)csc2ncn1-c1ccc(Br)cc1,38*,/,/,-13,-14
CN(CCOc1ccccc1)S(=O)(=O)c1ccc2oc3ccccc3c2c1,18,/,/,-27,-2
Cc1ccnc(NC(=O)CCC(=O)N(CC(=O)NC2CCCCC2)Cc2ccc3c(c2)OCO3)c1,/,121,4,/,/
CCOC(=O)c1c(C)sc2c1N(C(=O)CCl)c1cc(Cl)ccc1S2,78*,/,/,-9,9
Cc1ccc(COc2coc(CO)cc2=O)cc1,1,/,/,-1,10
c1ccc2c(N3CCCC3)nc(-c3ccncc3)nc2c1,61*,100,48,-9,57*
CCCOc1ccc(C2C(C(=O)OC)=C(C)N=C3SCCC(=O)N32)cc1OCC (configuration not stated),5,98,-1,2,1
CCC(C)[C@H](N)c1nnc(SCc2cccc(F)c2)o1 (some centres not stated),7,107,-6,9,4
CCOc1cc(/C=N/O)cc(Br)c1OCc1ccc(Cl)cc1,37*,/,/,-3,4
OCCN(CCO)CC(O)COCCC12CC3CC(CC(C3)C1)C2 (configuration not stated),8,/,/,2,-9
COc1cccc(=O)c2c(C)n(C)c(C)c12,7,102,-1,-2,-4
Nc1nc(CN2CCN(c3cccc(Cl)c3)CC2)nc(N2CCCc3ccccc32)n1,42*,71,100*,-6,4
O=C(CSc1nc2sc3c(c2c(=O)n1-c1ccccc1)CCCC3)NCc1ccco1,32*,68,-6,-6,-1
CC(C(=O)N1c2ccccc2Sc2ccccc21)n1nnc(-c2cccs2)n1 (configuration not stated),32*,80,7,-16,5
CCOC(=O)c1sc(NC(=O)CSc2n[nH]c(-c3ccccc3)n2)c(C#N)c1C,41*,47,100*,-11,-7
COc1ccc(-c2nnc(SCC(=O)Nc3ccc4c(c3)OCCO4)n2N)cc1OC,12,/,/,-6,1
O=C1C2C(c3ccccc3)C=CC(c3ccccc3)C2C(=O)N1c1ccncc1 (configuration not stated),34*,/,/,3,-5
O=C(CCc1ccccc1)N1CCN(c2ccc(Cl)cc2)CC1,5,/,/,11,12
c1ccc(SCCOCCn2cncn2)cc1,3,131,-20,6,-4
COc1ccc(NCc2n[nH]c(=O)c3ccccc23)cc1,32*,/,/,3,-4
CCC(CC)NC(=O)c1cc2c(C)nn(Cc3ccccc3Cl)c2s1,38*,/,/,-4,0
SMILES,PostGolgi ctrl,Her2 expr inh,Ecoli tolC,Ecoli WT expand,PostGolgi yeast
CC1CCN(C(=O)CSc2nnc(-c3cc4ccccc4cc3O)n2Cc2ccco2)CC1,39*,92,26,-2,0
CCCc1cc(Nc2ccccc2OCC)n2ncnc2n1,4,/,/,8,0
Cc1ccc(S(=O)(=O)Cn2nnnc2CN(Cc2ccco2)CC2CCCO2)cc1 (configuration not stated),-2,106,1,7,-2
Cc1cc(C)c2nc(SC(C)C#N)cc(C)c2c1 (configuration not stated),10,/,/,-1,-1
O=C(Oc1cccc(Br)c1)c1cccnc1,34*,98,0,18,12
Cc1sc(NC(=O)C2CC=CCC2C(=O)O)c(C(=O)OC(C)C)c1C (configuration not stated),9,/,/,4,-5
CC(=O)Cn1c(N2CCC(Cc3ccccc3)CC2)nc2c1c(=O)[nH]c(=O)n2C,10,96,7,-1,-2
Cc1ccccc1CSc1nc2n(n1)C(c1cccs1)C1=C(CCCC1=O)N2 (configuration not stated),9,86,100*,-12,-15
COCCn1c(SCC(=O)Nc2sccc2C(N)=O)nc2cc(Cl)ccc2c1=O,9,/,/,-1,-1
COc1ccc(N(CC(=O)Nc2ccc(S(=O)(=O)N3CCOCC3)cc2)S(=O)(=O)c2ccccc2)cc1,4,/,/,-10,7
COc1ccccc1-c1cc(C(F)(F)F)nc(N2CCCC2)n1,-1,124,7,8,6
CCCCCCSC1=C(C#N)C(c2ccccc2)CC(=O)N1 (configuration not stated),57*,64,2,-6,36*
O=C1CN(C(=O)CSc2nnc(-c3ccccc3)n2Cc2ccc3c(c2)OCO3)c2ccccc2N1,-2,115,12,4,38*
CCCc1nc(N2CCOCC2)c(C#N)c2c1CCCC2,39*,100,10,9,-1
CC12CCC(C(=O)N(Cc3ccccc3)Cc3ccccc3)(OC1=O)C2(C)C (configuration not stated),38*,/,/,-10,-3
CCN1CCCC1CNC(=O)c1ccc(CS(=O)(=O)c2ccccc2C)o1 (configuration not stated),-9,78,-13,8,-9
Cn1c(=O)[nH]c(=O)c2c1nc(CN1CCN(c3cccc(Cl)c3)CC1)n2Cc1ccccc1Cl,51*,74,21,-2,8
CC(C)CC(=O)Nc1ccc(N2CCOCC2)cc1,4,/,/,3,1
CCn1c(SCC(=O)N2CCCc3ccccc32)nc2ccccc2c1=O,40*,121,40,-8,-1
CN(CCCC(=O)Nc1ccncc1)S(=O)(=O)c1ccc(Cl)cc1,19,102,-1,2,4
COc1ccccc1N1CCN(C(=O)C2CC=CCC2C(=O)O)CC1 (configuration not stated),14,93,-6,4,-3
O=C1C(Cl)=C(N2CCCCCC2)C(=O)N1c1ccccc1,18,57,26,-2,-4
Cc1cc(C)c(-n2c(C)cc(/C=C3/NC(=O)NC3=O)c2C)c(C)c1,64*,/,/,4,4
O=C(NCc1ccco1)C(C(=O)c1ccc(F)cc1)n1ccccc1=O (configuration not stated),-11,144,97*,8,14
COc1ccccc1NC(=S)NCCc1c[nH]c2ccccc12,-4,/,/,8,2
Cc1sc2ncnc(Nc3ccccc3)c2c1C,33*,/,/,3,3
Cc1cccc(OCC(=O)Nc2ccccc2N2CCN(C(=O)C(C)C)CC2)c1C,42*,78,56,8,3
COc1ccc(C2CC(=O)c3c(ccc4ccccc34)N2)cc1OC (configuration not stated),3,/,/,16,-1
COC(=O)c1c(NC(=O)c2c(-c3ccccc3Cl)noc2C)sc2c1CCC2,33*,/,/,-14,0
